Here are results for 87 compounds from PubChem BioAssay AID463079 (The Scripps Research Institute Molecular Screening Center, 2010).

In all, about 330,000 compounds went through this assay and about 2,000 (0.61%) were called active. What follows is part of a selection rich in actives, with near analogues and random picks from the rest. Unmarked numbers belong to inactive results.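 How the source made its calls: active means inhibition above that plate's mean sample inhibition plus 3 SD (cut at about 26% in these data); inactive means the rest.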

This test is described as follows: nonselective Gq signaling inhibition in CHO cells – cell-based, fluorescence, Fluo-8 calcium dye, counter-screen for OX1R antagonist project, primary screen (AID 463079).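 Further: 0% = ATP-challenged DMSO wells and 100% = DMSO wells without ATP.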 The conditions noted are these: parental CHO-K1, ATP-induced calcium, Fluo-8 fluorescence; at 5.6 µM; active compounds read high. In short, it runs like this:
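Test system: parental CHO cells; detection: calcium-sensitive Fluo-8 fluorescence; evaluation: percent inhibition of calcium signal; also added: ATP as calcium-mobilizing challenge; repeats: one well per compound; control set: ATP-challenged DMSO wells low, unchallenged DMSO wells high; compound: single nominal dose of 5.6 µM per compound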
The term inhibition denotes the drop in the measured response relative to a control, in per cent. As for `CC(=O)N1c2ccc(S(=O)(=O)N3CCCC(C(=O)Nc4cccc(Cl)c4)C3)cc2CC1C` (configuration not stated), the inhibition is -6.72%.

Take `CCCc1ccc(-c2csc(NC(=O)Cc3cccs3)n2)cc1`: the inhibition is -13.1%.

With `Cc1ccc(S(=O)(=O)N(Cc2cc3ccccc3[nH]c2=O)CC2CCCO2)cc1` (configuration not stated), the inhibition is -27.8%.

In the case of `NNC(=O)C1CC(O)CN1S(=O)(=O)c1ccc(Cl)cc1` (configuration not stated), the inhibition is -12.3%.

`CC(C)CNC(=O)c1cc(-c2ccc(Br)cc2)on1`: the inhibition is -10.3%.

As to `Cc1cc(OCC(=O)NC2CCN(C)CC2)ccc1[N+](=O)[O-]`, the inhibition is -4.54%.

For `CCN(CC)S(=O)(=O)c1ccc(N(C)CCc2ccc(OC)c(OC)c2)nc1`, the inhibition was -13.7%.

Regarding `Cc1ccc(N(CC(=O)Nc2cc(C)cc(C)c2)S(=O)(=O)c2cccc3nonc23)cc1`, the inhibition was -11.6%.

With `COc1ccc(CC(=O)Nc2nc(-c3ccc(F)c(F)c3)cs2)cc1OC`, the inhibition is 55.3% (active).

With `COC(=O)[C@@H]1C[C@@]2(O)[C@H](O)[C@H](O)[C@H](O)C[C@H]2N1Cc1ccc(C)s1`, the inhibition is 2.13%.

Regarding `COc1ccc(S(=O)(=O)N2CCN(c3ncnc4c(-c5ccccc5)nsc34)CC2)cc1`, the inhibition was -9.64%.

Take `COc1cc(C(=O)NCCOC(=O)c2cccc(N(C)C)c2)cc(OC)c1OC`: the inhibition is -13.3%.

For `C[C@H](NC(=O)OC(C)(C)C)c1nnc(SCC(=O)Nc2ccc(Br)cc2)o1`, the inhibition is -14.8%.

On to `Cc1nc(-c2ccc(Cl)cc2)sc1C(=O)CBr`, for which the inhibition is 16.1%.

As for `Cc1cccc(NC(=O)C2CC(=O)OC23CCCC3)c1` (configuration not stated), the inhibition was -13.3%.

As to `Cc1nc(CNS(=O)(=O)c2cc([N+](=O)[O-])ccc2C)cs1`, the inhibition was -14.4%.

Take `Cc1cc(C)c2nc(SCC(=O)N(C)C3CCS(=O)(=O)C3)cc(C)c2c1` (configuration not stated): the inhibition was -7.05%.

`Cc1ccc(S(=O)(=O)NC(C(=O)N2CCOCCOCCOCCOCC2)c2ccccc2)cc1` (configuration not stated): the inhibition was -9.77%.

Turning to `CCOC(=O)Cn1c(=O)oc2cc(S(=O)(=O)N(C)Cc3ccco3)ccc21`, the inhibition is 4.07%.

As to `CCOCc1nnc(NC(=O)CCS(=O)(=O)Cc2ccccc2)s1`, the inhibition is 3.73%.

For the compound `CC[C@]12c3[nH]c4ccc(Cl)cc4c3CCN1C(=O)[C@@H](CC(=O)NCCCOC)C[C@@H]2C(=O)N1CCN(C(=O)C2CC2)CC1`, the inhibition is -12.5%.

With `CCn1ccnc1CN(C)C(=O)c1cc(COc2ccc(-n3cncn3)cc2)on1`, the inhibition was -9.68%.

With `COc1cc(C(=O)N2C(=O)c3cccc(N)c3C2=O)cc(OC)c1OC`, the inhibition is -9.7%.

Take `COC(=O)c1ccc(C(=O)NC2CC(C)(C)Cc3c2cnn3-c2ccc(F)cc2)nc1` (configuration not stated): the inhibition is -9.97%.

On to `CCOC(=O)c1c(CN2CCOCC2)n(-c2ccccc2)c2ccc(O)cc12`, for which the inhibition was -10.2%.

Consider `COc1cc(OC)cc(C(=O)Nc2ccc(S(=O)(=O)Nc3cc(C)on3)cc2)c1`, for which the inhibition is -3.8%.

In the case of `CCCCCCCCCCOC(=O)Cn1c(COc2cccc(OC)c2)[n+](C)c2ccccc21`, the inhibition was 43.2% (active).

Consider `N#CC1(NC(=O)COC(=O)Cc2n[nH]c(=O)c3ccccc23)CCCCC1`, for which the inhibition is -1.72%.

Turning to `COc1ccc(NC(=O)CSCc2ccc([N+](=O)[O-])cc2)cc1OC`, the inhibition is -6.67%.

As for `Cc1ccccc1S(=O)(=O)N1[C@@H](c2cccc(Cl)c2)C(C(=O)O)=CC[C@H]1c1ccc(Cl)cc1`, the inhibition was -5.28%.

Regarding `Cc1cc(OC(=O)c2ccc(Cl)cc2)cc(=O)n1C`, the inhibition was -3.96%.

`CCOc1ccccc1OCC(=O)Nc1ccccc1C(=O)NC1CC1`: the inhibition is 14.9%.

In the case of `O=C(COC(=O)[C@H](Cc1ccccc1)NC(=O)c1cccs1)Nc1cc(F)ccc1F`, the inhibition was -7.13%.

With `CCC(=O)Nc1ccc(-c2ccc(N3CCCCC3)nn2)cc1`, the inhibition was -16%.

`COc1cc(C(=O)NCc2nnc(SCC(=O)c3ccc(Cl)cc3)o2)cc(OC)c1OC`: the inhibition was -35.5%.

As for `CCCc1ccc(-c2c(C)sc(NC(=O)c3ccnn3C)c2C#N)cc1`, the inhibition is 37% (active).

For the compound `Cn1nccc1C(=O)NC1CCCc2c1cnn2-c1ccccc1F` (configuration not stated), the inhibition was 48.7% (active).

Consider `CC#CC[N+](C)(C)CCCCCC`, for which the inhibition is -6.39%.

On to `CC(NS(=O)(=O)c1ccccc1)c1n[nH]c(=S)n1-c1ccccc1` (configuration not stated), for which the inhibition was 9.34%.

On to `CC(C)Cc1cc(C(=O)Nc2cc(Br)ccc2O)no1`, for which the inhibition is 43% (active).

Regarding `Cc1cc(C)c(C)c(S(=O)(=O)Nc2cccnc2)c1C`, the inhibition is -11.2%.

With `CC1=C(C)CC2C(=O)N(c3cccc4ccccc34)C(=O)C2C1` (configuration not stated), the inhibition is -11.3%.

Turning to `COc1ccc(C(=O)COC(=O)c2c(C)noc2C)cc1Cl`, the inhibition was -10.6%.

In the case of `CC(C)CC(=O)N=C1SC2CS(=O)(=O)CC2N1CCc1ccccc1` (configuration not stated), the inhibition is -2.34%.

Turning to `O=C(O)CC1S/C(=N\N=C/c2ccccc2O)N(c2ccc(O)cc2)C1=O` (configuration not stated), the inhibition is -10.7%.

For `CC1C/C(=N/NC(=O)c2cccs2)CC(C)(C)C1` (configuration not stated), the inhibition was 5.84%.

Turning to `COC(=O)c1sc(-c2ccc(C(C)(C)C)cc2)cc1NC(=O)/C=C/C(=O)O`, the inhibition was 38.8% (active).

On to `COc1ccc(CNc2ncnc3ccccc23)cc1`, for which the inhibition was 30% (active).

On to `CCOC(=O)CN(C(=O)COc1nc(-c2ccccc2)cc(C)c1C#N)c1ccc(F)cc1`, for which the inhibition is -20.7%.

As to `O=S(=O)(c1cccc(Cn2nnc(-c3ccc(F)cc3)n2)c1)N1CCOCC1`, the inhibition is 41.7% (active).

Take `CC(=O)c1c(C)n(-c2ccc(C)cc2)c2ccc(O)cc12`: the inhibition is 81.6% (active).

On to `CC[C@]12c3[nH]c4cc(CCC(=O)N(C)C)ccc4c3CCN1C(=O)[C@@H](CC(=O)NCc1ccco1)C[C@@H]2C(=O)N1CCN(C(=O)c2ccco2)CC1`, for which the inhibition is -6.08%.

In the case of `OC(CNCCc1ccc(Cl)cc1Cl)COc1ccccc1` (configuration not stated), the inhibition was -7.3%.

With `CN(C(=O)CN(CCO)CC(=O)N(C)C(C)(C)Cc1ccccc1)C(C)(C)Cc1ccccc1`, the inhibition was 52.8% (active).

Regarding `CCCOC(=O)c1[nH]c2c(c1C)C(=O)CC(c1cccs1)C2` (configuration not stated), the inhibition was -21.6%.

For `Cc1cc2oc(=O)cc(-c3ccccc3)c2c(C)c1-c1ccc(OC(F)(F)F)cc1`, the inhibition is -24%.

Take `Cc1ccnc(-n2sc3ccccc3c2=O)n1`: the inhibition is 46.3% (active).

With `COc1cccc(CNC(C)C(=O)Nc2ccc(S(=O)(=O)N3CCCC3)cc2)c1` (configuration not stated), the inhibition is -9.95%.

For `Cc1cccn2cc(-c3cccc(S(=O)(=O)N4CCCCC4)c3)nc12`, the inhibition is -20.2%.

`Cc1ccc(O)c(NC(=S)NC(=O)COc2ccc(Br)cc2)c1`: the inhibition was 58.4% (active).

On to `Cc1ccc(NS(=O)(=O)c2ccc(C(C)(C)C)cc2)cn1`, for which the inhibition is -3.3%.

Take `CC[C@]12c3[nH]c4ccc(OC)cc4c3CCN1C(=O)C(CC(=O)NCCN1CCOCC1)C[C@@H]2C(=O)N1CCN(C(=O)C2CC2)CC1` (some centres not stated): the inhibition was -9.94%.

Take `CSC1=NC2(C)CCCCC2C12C=CC(=O)C=C2` (configuration not stated): the inhibition is -8.36%.

`O=C1OCCN1C(=O)[C@H]1[C@H](c2ccccc2)C(c2ccc(F)cc2)=NN1c1ccccc1`: the inhibition is -16.7%.

Consider `O=C(/C=C/c1cccc([N+](=O)[O-])c1)NCCSCc1ccco1`, for which the inhibition was -15.3%.

Turning to `O=C(c1ccccc1Cl)N(Cc1ccccc1F)N1C(=O)CCCC1=O`, the inhibition is 6.42%.

For `Cc1cc(N2C(=O)C(O)=C(C(=O)c3ccc(C)o3)C2c2ccc(OCc3ccccc3)cc2)no1` (configuration not stated), the inhibition is -17.5%.

Take `Cc1cc(C)cc(OCC(=O)NC(C)c2ccccc2)c1` (configuration not stated): the inhibition was -19.1%.

`Cc1ccc(-c2cccc([C@H]3[C@@H]4C=CC[C@@H](C)[C@@H]4C(=O)N3Cc3ccccc3)c2)cc1`: the inhibition was -46.9%.

For `O=C(NCCc1ccc(C(F)(F)F)cc1)c1ccc2c(c1)OCO2`, the inhibition is 40.1% (active).

For the compound `C=CCOC(=O)C1=C[C@H](c2ccc(Br)cc2)C[C@H](OCCCCO)O1`, the inhibition was -16.9%.

In the case of `CCCc1nnc(SCC(=O)Nc2ccc(C(=O)OCC)cc2)o1`, the inhibition is -6.7%.

`C=CCOc1cccc(C2C(C(=O)c3ccc(C)o3)=C(O)C(=O)N2c2nnc(C)s2)c1` (configuration not stated): the inhibition is 35.4% (active).

As to `COc1ccc(-c2nnc(SCC(=O)c3ccc4c(c3)OCCO4)o2)cc1`, the inhibition was -4.45%.

Turning to `Cc1ccc(S(=O)(=O)Nc2ccc(F)c(S(=O)(=O)N3CCOCC3)c2)cc1`, the inhibition is -18.4%.

For `COc1ccc(S(=O)(=O)N2CCOCC2)cc1NC(=O)COc1ccccc1`, the inhibition is -8.66%.

Consider `CCC(C)N(C(=O)CSc1nnnn1-c1ccccc1OC)C1CCS(=O)(=O)C1` (configuration not stated), for which the inhibition is -20%.

Consider `O=C1C=C(c2cccc(Cl)c2)C[C@@H](c2ccc(F)cc2)C1`, for which the inhibition was -24%.

Turning to `CCOc1ccc(/C=N/NC(N)=S)cc1`, the inhibition was -2.97%.

Take `C=CCOc1cccc(C2C(C(=O)c3ccc(C)o3)=C(O)C(=O)N2CCCn2ccnc2)c1` (configuration not stated): the inhibition is 4.82%.

As to `Cc1cc(OCCCCOc2ccc(C#N)cc2)ccc1[N+](=O)[O-]`, the inhibition is 44.9% (active).

For the compound `Cc1n[nH]c(C)c1S(=O)(=O)N1CCCC(C(=O)NCC2COc3ccccc3O2)C1` (configuration not stated), the inhibition was -6.84%.

On to `CC1CC(C)CN(C(=O)COC(=O)c2ccc3ncsc3c2)C1` (configuration not stated), for which the inhibition was -8.36%.

Regarding `CNC(=O)NC(=O)CSc1nnc(-c2ccc(F)cc2)n1CC1CCCO1` (configuration not stated), the inhibition is -7.71%.

For `C/C(=N/OC(=O)c1cccc(C(F)(F)F)c1)c1cnccn1`, the inhibition is -5.36%.

For the compound `CC(C)CC(CC(C)C)=NNC(=O)c1ccc(CSc2nncn2C)cc1`, the inhibition was -6.24%.

For the compound `O=C(NCCC(=O)N1O[C@@H]2C=C[C@H]1C2)OCC1c2ccccc2-c2ccccc21`, the inhibition was -10.5%.
